Measurements: ChEMBL document CHEMBL5661971 (Cancer Res, 2006)
Calls of active or inactive are those of the source. No cut-off for these calls is given here.

How the values were obtained:
HT-1080 = assay: Antiproliferative activity against human HT-1080 cells expressing N-Ras Q61K mutant assessed as decrease in cell growth incubated for 72 hrs by CellTiter-Glo based luminescence assay; assay type: functional; details: HT-1080, 72 h
Outline: (§1)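 Cells treated over 1 nmol/L to 20 μmol/L in 0.1% DMSO for 72 h at 37°C, 5% CO₂. Viable cells read by CellTiter-Glo luminescence. EC50 derived from proliferation data.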

[1] = Inhibition of MEK in human HMEC cells assessed as inhibition of ERK phosphorylation incubated for 60 mins by Western blotting analysis; assay type: cell-based; details: 1 h
Outline: (§2)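 Cells exposed for 60 min, then Western blot for phospho-ERK1/2 and total ERK1/2 with infrared imaging. […] DMSO control.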

Malme-3M = assay: Antiproliferative activity against human Malme-3M cells expressing B-Raf V600E mutant assessed as decrease in cell growth incubated for 72 hrs by CellTiter-Glo based luminescence assay; assay type: functional; outline: as §1
HT-29 = assay: Antiproliferative activity against human HT-29 cells expressing B-Raf V600E mutant assessed as decrease in cell growth incubated for 72 hrs by CellTiter-Glo based luminescence assay; assay type: functional; details: HT-29, 72 h; outline: as §1
[2] = Inhibition of MEK in human Malme-3M cells expressing B-Raf V600E mutant assessed as inhibition of ERK phosphorylation incubated for 60 mins by Western blotting analysis; assay type: cell-based; details: 1 h; outline: as §2
SK-MEL-2 = assay: Antiproliferative activity against human SK-MEL-2 cells expressing N-Ras Q61R mutant assessed as decrease in cell growth incubated for 72 hrs by CellTiter-Glo based luminescence assay; assay type: functional; details: SK-MEL-2, 72 h; outline: as §1
[3] = Cytotoxicity against human PrEC cells assessed as decrease in cell growth incubated for 72 hrs by CellTiter-Glo based luminescence assay; assay type: toxicity; outline: as §1
[4] = Inhibition of MEK in human HCT-116 cells expressing K-Ras2 G13D mutant assessed as inhibition of ERK phosphorylation incubated for 60 mins by Western blotting analysis; assay type: cell-based; details: HCT-116, 1 h; outline: as §2
COLO 205 = assay: Antiproliferative activity against human COLO 205 cells expressing B-Raf V600E mutant assessed as decrease in cell growth incubated for 72 hrs by CellTiter-Glo based luminescence assay; assay type: functional; details: COLO 205, 72 h; outline: as §1
[5] = Inhibition of MEK in human HFF cells assessed as inhibition of ERK phosphorylation incubated for 60 mins by Western blotting analysis; assay type: cell-based; details: 1 h; outline: as §2
[6] = Antiproliferative activity against human A375P cells expressing B-Raf V600E mutant assessed as decrease in cell growth incubated for 72 hrs by CellTiter-Glo based luminescence assay; assay type: functional; outline: as §1
[7] = Cytotoxicity against human HFF cells assessed as decrease in cell growth incubated for 72 hrs by CellTiter-Glo based luminescence assay; assay type: toxicity; outline: as §1
WM35 = assay: Inhibition of MEK in human WM35 cells assessed as decreased ERK phosphorylation at 2 micromol/L incubated for 60 mins by Western blotting analysis; assay type: cell-based; details: dose 2.0 µmol/L
[8] = Cytotoxicity against human HMEC cells assessed as decrease in cell growth incubated for 72 hrs by CellTiter-Glo based luminescence assay; assay type: toxicity; outline: as §1
[9] = Inhibition of MEK in human HT-29 cells expressing B-Raf V600E mutant assessed as inhibition of ERK phosphorylation incubated for 60 mins by Western blotting analysis; assay type: cell-based; details: HT-29, 1 h; outline: as §2
[10] = Inhibition of MEK in human COLO 205 cells expressing B-Raf V600E mutant assessed as inhibition of ERK phosphorylation incubated for 60 mins by Western blotting analysis; assay type: cell-based; details: COLO 205, 1 h; outline: as §2
WM-NCI = assay: Inhibition of MEK in human WM-NCI cells assessed as decreased ERK phosphorylation at 2 micromol/L incubated for 60 mins by Western blotting analysis; assay type: cell-based; details: dose 2.0 µmol/L
[11] = Inhibition of MEK in human PrEC cells assessed as inhibition of ERK phosphorylation incubated for 60 mins by Western blotting analysis; assay type: cell-based; details: 1 h; outline: as §2
[12] = Inhibition of MEK in human A375P cells expressing B-Raf V600E mutant assessed as inhibition of ERK phosphorylation incubated for 60 mins by Western blotting analysis; assay type: cell-based; details: 1 h; outline: as §2
[13] = Inhibition of MEK in human HT-1080 cells expressing N-Ras2 Q61K mutant assessed as inhibition of ERK phosphorylation incubated for 60 mins by Western blotting analysis; assay type: cell-based; details: HT-1080, 1 h; outline: as §2
[14] = Inhibition of MEK in human SK-MEL-2 cells expressing N-Ras2 Q61R mutant assessed as inhibition of ERK phosphorylation incubated for 60 mins by Western blotting analysis; assay type: cell-based; details: SK-MEL-2, 1 h; outline: as §2
[15] = Inhibition of MEK in human SK-MEL-28 cells expressing B-Raf V600E mutant assessed as inhibition of ERK phosphorylation incubated for 60 mins by Western blotting analysis; assay type: cell-based; details: SK-MEL-28, 1 h; outline: as §2
WM-3434 = assay: Inhibition of MEK in human WM-3434 cells assessed as decreased ERK phosphorylation at 2 micromol/L incubated for 60 mins by Western blotting analysis; assay type: cell-based; details: dose 2.0 µmol/L
HCT-116 = assay: Antiproliferative activity against human HCT-116 cells expressing K-Ras G13D mutant assessed as decrease in cell growth incubated for 72 hrs by CellTiter-Glo based luminescence assay; assay type: functional; details: HCT-116, 72 h; outline: as §1
Melanocyte [16] = assay: Inhibition of MEK in normal human Melanocyte cells assessed as decreased ERK phosphorylation at 2 micromol/L incubated for 60 mins by Western blotting analysis; assay type: cell-based; details: dose 2.0 µmol/L
SK-MEL-28 = assay: Antiproliferative activity against human SK-MEL-28 cells expressing B-Raf V600E mutant assessed as decrease in cell growth incubated for 72 hrs by CellTiter-Glo based luminescence assay; assay type: functional; details: SK-MEL-28, 72 h; outline: as §1
[17] = In vivo inhibition of ERK phosphorylation in human A375P cells xenografted in nude mouse at 50 mg/kg administered daily for 21 days and then observed an additional 14 days following cessation of treatment relative to control; assay type: functional; details: 504 h, time 21 day
[18] = Toxicity in nude mouse xenografted with human A375P cells assessed as body weight change at 50 mg/kg administered daily for 21 days and then observed an additional 14 days following cessation of treatment; assay type: organism-based; details: in vivo, 504 h, time 21 day
[19] = target: RAF proto-oncogene serine/threonine-protein kinase (Homo sapiens, UniProt P04049); assay: Inhibition of c-Raf (unknown origin) assessed as apparent inhibition constant; details: read-out: Ki(app)
A375P = assay: Anti-tumor activity against human A375P cells xenografted in nude mouse assessed as decreased tumorigenesis at 50 mg/kg administered daily for 21 days and then observed an additional 14 days following cessation of treatment and measured after 55 days; assay type: functional, organism-based; details: time 21.0 day
Outline: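 Female nude mice, 8–12 weeks old, injected s.c. with 5×10^6 A375P cells in Matrigel. Treatment began 3 weeks later at tumor volume 150–250 mm³, groups of eight randomized. Daily i.p. dosing for 21 days in 2% N,N-dimethylacetamide/2% Cremophor EL/96% acidified water (pH ~4–5), vehicle controls. Caliper tumor volume twice weekly for 55 days; mean ±SE.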

Melanocyte [20] = assay: Induction of cell cycle arrest in normal human Melanocyte cells assessed as accumulation of cells at G1 phase at 10 uM incubated for 24 hrs by flow cytometry analysis; assay type: toxicity, cell-based
Outline: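 Normal human melanocytes exposed to 1 and 10 μmol/L for 24 h. Cell cycle distribution measured by flow cytometry on a FACScan.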

[21] = Inhibition of BRAF V599E mutant (unknown origin) assessed as apparent inhibition constant incubated for 25 mins in presence of gamma-[33P]ATP; set-up: species or system Homo sapiens; details: read-out: Ki(app)

Sequence of RAF proto-oncogene serine/threonine-protein kinase (P04049 whole entry): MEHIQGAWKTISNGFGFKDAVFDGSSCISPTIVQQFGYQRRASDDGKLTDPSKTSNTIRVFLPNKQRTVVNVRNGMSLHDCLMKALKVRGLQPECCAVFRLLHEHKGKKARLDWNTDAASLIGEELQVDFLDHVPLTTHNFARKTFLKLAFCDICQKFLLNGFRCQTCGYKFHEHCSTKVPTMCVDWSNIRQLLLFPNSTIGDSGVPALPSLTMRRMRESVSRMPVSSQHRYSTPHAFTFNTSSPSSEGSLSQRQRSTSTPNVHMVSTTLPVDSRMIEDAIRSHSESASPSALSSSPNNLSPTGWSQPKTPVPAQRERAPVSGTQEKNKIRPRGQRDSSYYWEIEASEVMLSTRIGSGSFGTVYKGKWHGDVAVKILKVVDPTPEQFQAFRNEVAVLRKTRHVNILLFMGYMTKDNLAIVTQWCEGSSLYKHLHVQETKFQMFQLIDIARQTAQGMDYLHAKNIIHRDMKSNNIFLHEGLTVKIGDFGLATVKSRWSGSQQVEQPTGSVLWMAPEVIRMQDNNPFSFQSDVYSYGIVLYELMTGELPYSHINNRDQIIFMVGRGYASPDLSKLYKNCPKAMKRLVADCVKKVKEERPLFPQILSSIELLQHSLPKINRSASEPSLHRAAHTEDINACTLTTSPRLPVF

EC50 (HT-1080) [nM]	EC50 (HT-29) [nM]	EC50 (SK-MEL-2) [nM]	EC50 (COLO 205) [nM]	EC50 (HCT-116) [nM]	EC50 (SK-MEL-28) [nM]	SMILES	EC50 (Malme-3M) [nM]	EC50 at 72 h [3] [nM]	EC50 [6] [nM]	EC50 at 72 h [7] [nM]	EC50 at 72 h [8] [nM]	further results
1600	360	360	230	2200	220	O=C(NOCC1CC1)c1ccc(F)c(F)c1Nc1ccc(I)cc1Cl [CI-1040]	440	490	240	4900	580	EC50 [1]: 11 nM; EC50 [2]: 520 nM; EC50 [4]: 61 nM; EC50 [5]: 4800 nM; inhibition (WM35): Active; EC50 [9]: 88 nM; EC50 [10]: 47 nM; inhibition (WM-NCI): Active; EC50 [11]: 39 nM; EC50 [12]: 210 nM; EC50 [13]: 66 nM; EC50 [14]: 290 nM; EC50 [15]: 86 nM; inhibition (WM-3434): Active; inhibition (Melanocyte [16]): Active
13000	870	550	100	4600	120	CN(C)CCOc1ccc(-c2nc(-c3ccncc3)c(-c3ccc4c(c3)CC/C4=N\O)[nH]2)cc1 [SB590885]	150	> 13000	370	> 12000	9200	inhibition in vivo at 50 mg/kg [17]: ~50%; Activity [18]: Toxic; Ki [19]: 1.72 nM; Activity (A375P): Active; Activity (Melanocyte [20]): Toxic
						CNC(=O)c1cc(Oc2ccc(NC(=O)Nc3ccc(Cl)c(C(F)(F)F)c3)cc2)ccn1 [SORAFENIB]						Ki [21]: 38 nM
